1 compound from ChEMBL document CHEMBL4616704, “Discovery of an Atropisomeric PI3Kβ Selective Inhibitor through Optimization of the Hinge Binding Motif” (ACS Med Chem Lett, 2020) can be followed below.

pEC50: −log10 of the molar value.

Series [1] in a line: Clearance in human hepatocytes at 1 uM measured up to 250 mins by UHPLC-HRMS analysis. Type of series: ADME, cell-based, Hepatocyte.
Series [2] can be described thus: Ocular toxicity in Beagle dog assessed as irreversible damage by measuring dilated pupils at 10 to 40 mg/kg/day administered for 7 days and measured from day 4 to day 7. Type of series: organism-based, Canis lupus familiaris. Particulars: in vivo, 168 h.
The nature of series [3]: Genotoxicity in Salmonella typhimurium by Ames test. The format is toxicity. To be noted: salmonella enterica subsp. enterica serovar typhimurium. For orientation: The Ames test uses bacterial strains that need an amino acid and regain growth without it when mutated back.
Series [4] can be described thus: MRT in rhesus monkey at 1 mg/kg administered as iv infusion for 30 mins and measured after 24 hrs by ESI-LC/MS/MS analysis. The format is ADME, organism-based, Macaca mulatta. To be noted: in vivo.
The nature of series [5]: Protein binding in Sprague-Dawley rat plasma at 1 mg/kg administered as iv infusion for 30 mins and measured after 24 hrs by ESI-LC/MS/MS analysis. The format is ADME, organism-based. Particulars: read-out: PPB (converted).
The nature of series [6]: MRT in cynomolgus monkey at 1 mg/kg administered as iv infusion for 30 mins and measured after 24 hrs by ESI-LC/MS/MS analysis. Type of series: ADME, organism-based, Macaca fascicularis. To be noted: in vivo.
A short description of series [7]: Apparent permeability across basolateral to apical side in human Caco2 cells at 10 uM after 1 to 2 hrs by LC/MS/MS analysis. The format is ADME, cell-based. To be noted: Caco-2. In general terms: Passage across Caco-2 layers is used to estimate intestinal permeability.
Series [8] in a line: Clearance in Sprague-Dawley rat at 1 mg/kg administered as iv infusion for 30 mins and measured after 24 hrs by ESI-LC/MS/MS analysis. Type of series: ADME, organism-based. Particulars: in vivo.
The nature of series [9]: Terminal half life in rhesus monkey at 1 mg/kg administered as iv infusion for 30 mins and measured after 24 hrs by ESI-LC/MS/MS analysis. The format is ADME, organism-based, Macaca mulatta. Particulars: in vivo, read-out: beta t1/2 (converted).
Series [10] is described as follows: Terminal half life in cynomolgus monkey at 1 mg/kg administered as iv infusion for 30 mins and measured after 24 hrs by ESI-LC/MS/MS analysis. The format is ADME, organism-based, Macaca fascicularis. Particulars: in vivo, read-out: beta t1/2 (converted).
In series [11] the target is Phosphatidylinositol 4,5-bisphosphate 3-kinase catalytic subunit beta isoform (Homo sapiens, UniProt P42338). As to the kind of experiment: Inhibition of PI3Kbeta in PTEN-deficient human LNCAP cells assessed as reduction in AKT phosphorylation at Ser473 residue after 2 hrs by mesoscale assay. Type of series: cell-based. An outline of the steps: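 Cellular readout: pAKT1 Ser473 normalized to total AKT1, expressed as units pAKT1 Ser473 per nanogram total AKT1; cells treated under serum-free conditions.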
Sequence of Phosphatidylinositol 4,5-bisphosphate 3-kinase catalytic subunit beta isoform (P42338 whole entry, canonical isoform): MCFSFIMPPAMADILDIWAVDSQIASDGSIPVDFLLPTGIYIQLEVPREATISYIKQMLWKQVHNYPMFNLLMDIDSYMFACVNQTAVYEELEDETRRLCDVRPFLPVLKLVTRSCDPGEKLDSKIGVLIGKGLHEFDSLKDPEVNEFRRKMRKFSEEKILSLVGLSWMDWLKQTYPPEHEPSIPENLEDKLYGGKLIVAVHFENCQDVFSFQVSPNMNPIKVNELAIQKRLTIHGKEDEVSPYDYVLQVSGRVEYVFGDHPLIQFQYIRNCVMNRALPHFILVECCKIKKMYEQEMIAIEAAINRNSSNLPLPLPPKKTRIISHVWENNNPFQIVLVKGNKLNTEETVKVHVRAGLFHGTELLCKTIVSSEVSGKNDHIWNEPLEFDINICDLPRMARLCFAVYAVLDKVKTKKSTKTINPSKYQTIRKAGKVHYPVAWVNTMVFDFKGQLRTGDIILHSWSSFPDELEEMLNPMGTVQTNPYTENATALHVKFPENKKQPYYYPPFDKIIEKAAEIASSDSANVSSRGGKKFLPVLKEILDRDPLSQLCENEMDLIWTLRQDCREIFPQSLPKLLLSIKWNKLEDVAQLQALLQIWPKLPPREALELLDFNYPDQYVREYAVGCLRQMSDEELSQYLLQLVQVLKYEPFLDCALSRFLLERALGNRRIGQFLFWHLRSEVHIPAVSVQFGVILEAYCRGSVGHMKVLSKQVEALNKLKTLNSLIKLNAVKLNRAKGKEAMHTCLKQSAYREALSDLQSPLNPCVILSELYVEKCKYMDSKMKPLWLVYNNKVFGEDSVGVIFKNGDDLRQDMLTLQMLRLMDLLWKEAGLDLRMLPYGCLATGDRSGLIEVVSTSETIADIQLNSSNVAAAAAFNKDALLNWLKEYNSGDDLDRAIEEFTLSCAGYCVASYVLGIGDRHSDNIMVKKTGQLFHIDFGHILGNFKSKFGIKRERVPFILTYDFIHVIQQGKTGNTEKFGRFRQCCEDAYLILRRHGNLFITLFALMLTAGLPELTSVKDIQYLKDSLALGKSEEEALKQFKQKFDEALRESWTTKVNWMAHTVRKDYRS

The MRT is a mean duration of stay, worked out from the concentration-time curve. The Papp B→A is the apparent permeability from the basolateral to the apical side of a cell layer. One may read the clearance as the volume of plasma or blood freed of the substance per unit of time. As usually defined, the pEC50 is the EC50 on a negative log10 scale, so that one unit is a factor of ten. Turning to `Cc1nc2c(-c3nnc[nH]3)cc(-c3ccnc(C#N)c3)cc2n1-c1ccnc2c(F)ccc(F)c12`, the CLH at 1 µM in [1] is 3.17 mL/min/kg. Besides, the CLH in series [1] (250 min, 1 µM) stood at 3 mL/min/kg. The Activity result in series [2] is “Toxic”; in series [3] it was “Non-Toxic”. Besides, the mean residence time MRT is 5.5 h in series [4] and 5.2 h in series [6]. Moreover, the fraction unbound at 24 h in series [5] was 0.16. Besides, the Papp B→A at 10 µM in [7] worked out at 32 ×10⁻⁶ cm/s. For the same compound, in series [8], the clearance is 32.8 mL/min/kg. Also, the half-life in series [9] is 4.4 h; in series [10], 4.1 h. For the same compound, the pEC50 in series [11] is 7.51.
